Tests used:
[1] = test system: Canis familiaris; assay: Percent increase in heart rate was measured in anesthetized dogs; format: functional, Canis lupus familiaris
In short: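 Heart rate taken from a cardiometer triggered by the femoral arterial pressure pulse, in pentobarbital-anesthetized (35 mg/kg iv), ventilated mongrel dogs (7–14 kg). Escalating iv log doses at 5-min intervals. Reported as percent change from control at the inotropic ED50 dose.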

[2] = test system: Canis familiaris; assay: Heart contractility was measured in anesthetized dogs (iv); format: functional; conditions: Canis lupus familiaris
In short: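 Mongrel dogs of either sex (7–14 kg), pentobarbital-anesthetized (35 mg/kg iv), ventilated, kept at 37–38 °C. Right-ventricular Walton-Brodie strain-gauge arch at 50 g tension. Increasing log doses given iv via femoral vein at 5-min intervals, peak response recorded. ED50 (dose for 50% contractility rise) by linear regression, mean ± SEM. Separate animal group per drug.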

[3] = test system: Canis familiaris; assay: Percent decrease in mean arterial blood pressure was measured in anesthetized dogs; format: functional, Canis lupus familiaris
In short: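 Pentobarbital-anesthetized (35 mg/kg iv), ventilated mongrel dogs of either sex (7–14 kg). Mean arterial pressure recorded via femoral arterial catheter and pressure transducer. Log doses given iv at 5-min intervals. Value is percent change from control at the inotropic ED50 dose.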

O=C1CCC(c2ccc(-c3ccncc3)cc2)=NN1
Increase in HR [1]: 19.1% | ED50 [2]: 0.146 mg/kg | Decrease in MAP [3]: 29.9%

O=C1CCC(c2ccccc2)=NN1
Increase in HR [1]: 39.1% | ED50 [2]: 6.33 mg/kg | Decrease in MAP [3]: 24.9%

O=C1CCC(c2ccc(-n3ccnc3)cc2)=NN1 [IMAZODAN]
Increase in HR [1]: 16.9% | ED50 [2]: 0.0501 mg/kg | Decrease in MAP [3]: 28.4%

O=C1CCC(c2ccc3c(c2)CCC(=O)N3)=NN1
Increase in HR [1]: 13.2% | ED50 [2]: 0.0032 mg/kg | Decrease in MAP [3]: 16.1%

O=C1CCC(c2ccc(-c3cccnc3)cc2)=NN1
Increase in HR [1]: 7.5% | ED50 [2]: 0.0194 mg/kg | Decrease in MAP [3]: 12.7%

CC(=O)Nc1ccc(C2=NNC(=O)CC2)cc1
Increase in HR [1]: 8.8% | ED50 [2]: 0.0113 mg/kg | Decrease in MAP [3]: 15.1%

O=C1CCC(c2ccc(-c3ccccc3)cc2)=NN1
Increase in HR [1]: 18.8% | ED50 [2]: 0.513 mg/kg | Decrease in MAP [3]: 20.9%

O=C1CCC(c2ccc3c(c2)CCCN3)=NN1
Increase in HR [1]: 37% | Decrease in MAP [3]: 12%

Reference: ChEMBL document CHEMBL1124287, “Imidazole-pyridine bioisosterism: comparison of the inotropic activities of pyridine- and imidazole-substituted 6-phenyldihydropyridazinone cardiotonics” (1988)
